Screening results: PubChem BioAssay, several laboratories
MT stabilize HCS = microtubule stabilizers in HeLa cells. HeLa tubulin immunostaining HCS, 24 h; share of cells brighter than vehicle mean+2SD. % tubulin-high responders, % at 10 µM. hit rate 0.83% among 200,000. AID 2205;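 active means plate Z-score above 3 for both tubulin-high and condensed-nucleus cell shares, with cell loss under 80%, at 10 µM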;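 further: anti alpha tubulin signal scored within the nucleus-defined area of each cell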
Dynein transport = blocks dynein driven cargo transport along microtubules; 3617.4 mouse cells, GR-EGFP nuclear translocation imaging; test concentration mostly 20 µM; stimulated with dexamethasone, 1 µM; active compounds read low; z-score, hits read low; hit rate 0.47% among 220,000; AID 1381;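 active means plate z-score of nuclear minus cytoplasmic receptor signal below a set negative limit, without overly bright fluorescence or cell loss, cut at about -3.5 in these data, passing the limit was not always enough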;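 further: z-score of nuclear minus cytoplasmic ring GR-EGFP intensity difference per well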
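Buffer or medium: Induction medium lacking tetracycline, stripped serum | Also added: Dexamethasone agonist, 1.0 µM final, for 30 min | Timing: 48 h induction, 1 h compound, 30 min dex at 37 °C | Detection: Formaldehyde fixation, Hoechst nuclear stain, 10x automated fluorescence imaging | Measure: Nuclear versus cytoplasmic GR-EGFP signal, averaged per well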
Autophagy mod = modulators of autophagy. MEF GFP-LC3 puncta imaging; test concentration mostly 10 µM. calls only at 10 µM (by protocol). hit rate 0.98% among 190,000. AID 463193;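 active means percentage of spot-positive cells more than 3 SD above its plate mean, without a fluorescence outlier flag or 80% toxicity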;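 further: spot-positive cell cutoff set from DMSO-treated cells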
b-catenin transl = alters nuclear translocation of beta-catenin in HeLa cells. immunofluorescence imaging. nuclear translocation activity, % at 5 µM. hit rate 0.3% among 190,000;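 active means nuclear translocation activity above 50% at 5 µM, with a well cell count of 50 or more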;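 further: per-cell ratio of nuclear to cytoplasmic median beta-catenin stain intensity; plate controls were DMSO negative control for no effect and GSK-3 inhibitor IX positive control for full effect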
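Technique: fluorescence imaging of beta-catenin antibody stain plus DAPI / Material: human HeLa cell line / Incubation: compound treatment 24 h, 37°C, 5% CO2 / Read-out basis: % activation of per-cell nuclear versus cytoplasmic median beta-catenin signal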
Hsp70 activator = transcriptional activators of Hsp70; HeLa Hsp70 promoter luciferase reporter, luminescence; scaled: vehicle 0, proteasome-inhibitor control 100%; hit rate 0.04% among 200,000; activation, % at 10 µM;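 active means activation above the mean across all tested compounds plus 3 SD, cutoff set per campaign, cut at about 5.5% in these data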;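 further: 100% = MG132 at 30 µM as the positive control and 0% = DMSO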
* = called active by the depositor; i = inactive; nt = no result given; + = active, no number. Only some compounds are listed: those with a hit (about 2.1% of all), similar ones and a draw of the others.

SMILES | MT stabilize HCS | Dynein transport | Autophagy mod | b-catenin transl | Hsp70 activator
CCN1C(=O)/C(=C2\C=Cc3cc(C)ccc3N2CC)OC1=S | 4.2 | -0.963 | + | -2.5 | 0.2
COc1ccc(N=C/C=C2\C=C(c3ccccc3)OC(C)(C)O2)cc1 | 2.2 | -0.916 | i | nt | -0.3
Cc1ccc(CNC(=O)CNC(=S)N(Cc2ccccc2)Cc2ccccc2F)cc1 | 2.3 | 0.416 | + | -1.2 | -0.4
CCc1c(C)nc2ncnn2c1NCCc1ccc(OC)cc1 | 37.1* | -0.934 | i | 85.0* | -0.3
CC(C)(C)CN1CCNC(=O)C1CC(=O)NCCN1CCCc2ccccc21 (stereo not drawn) | 4.1 | -1.06 | i | 1.9 | -0.3
Cc1cc2c3c(c1)C1(C(=O)N3C(C)(C)CC2C)C(C#N)=C(N)Oc2n[nH]c(C)c21 (stereo not drawn) | 17.4* | 0.424 | i | nt | -0.2
CCn1c2ccccc2c2cc(/C=N/n3cnnc3)ccc21 | 10.8 | -0.13 | + | 1.5 | -0.1
Cc1cc(NC(=O)COC(=O)C(Cc2ccccc2)NC(=O)c2ccco2)no1 (stereo not drawn) | 1.6 | -0.336 | + | -8.0 | -0.3
CC1CCCCC12NC(=O)N(CC(=O)Nc1ccccc1N1CCOCC1)C2=O (stereo not drawn) | 2.6 | -0.185 | i | 0.0 | -0.2
O=C1C(=O)c2ccc(-c3ccccc3)cc2-c2ccccc21 | 29.3 | -0.871 | + | -1.0 | -0.2
COc1ccc(OC)c(-c2csc(NC(=O)CSc3ccc([N+](=O)[O-])cc3)n2)c1 | 2.0 | 0.727 | i | -1.8 | -0.3
CC(C)c1ccc(-n2c(-c3ccccc3)c[n+]3c2CCc2ccccc2-3)cc1 | 2.7 | 0.307 | + | 1.9 | -0.3
CCOc1ccccc1NC1=CC(=O)CC(c2ccccc2)C1 (stereo not drawn) | 24.7* | 0.131 | i | 0.7 | 0.0
COc1ccc(C2=NOC(C(=O)NCc3ccc(F)cc3)C2)cc1OC (stereo not drawn) | 13.9* | 0.377 | i | 56.2* | 0.5
CN(C)CCCN(C(=O)c1cccs1)c1nc(-c2ccccc2)cs1 | 3.9 | 0.433 | + | -3.9 | -0.6
Cn1cc(CN2CCN(c3ccc(Cl)cn3)CC2)c(-c2ccccc2F)n1 | 3.9 | -0.293 | i | 0.2 | -0.1
Cc1ccc(C(=O)c2cc([N+](=O)[O-])ccc2N2CCOCC2)cc1C | 19.5* | 0.149 | i | 9.6 | -0.3
CN(C)CCCN(C(=O)/C=C/c1cccs1)c1nc2ccc(F)cc2s1 | 2.4 | -0.322 | i | 4.2 | -0.1
O=C(CCCl)N(Cc1nc2ccccc2c(=O)[nH]1)Cc1cccs1 | 3.4 | -1.17 | i | -1.4 | 0.1
CS(=O)(=O)c1nc(-c2cccs2)cc(C(F)(F)F)n1 | 1.1 | 0.547 | + | -1.9 | 1.0
CC(=O)Nc1ccc(N2CCc3c(C)c(C#N)c4nc5ccccc5n4c32)cc1 | 3.5 | -0.0181 | + | -0.2 | -0.2
Cc1ccc(S(=O)(=O)N2CCN(C(=O)c3ccc([N+](=O)[O-])cc3)C2)cc1 | 2.3 | -0.805 | i | -2.4 | -0.1
CCN(CC)CCN(C)c1ccc(N2C(=O)C3CC=CCC3C2=O)cc1[N+](=O)[O-] (stereo not drawn) | 3.6 | 0.0299 | + | -0.7 | 0.0
C(=C\c1ccccc1)/CSc1nnc(-c2ccccc2)n1Cc1ccco1 | 23.2* | 0.298 | i | 141.1* | -0.2
O=C(c1cccnc1)N(Cc1ccccc1)c1ccccc1 | 3.5 | 0.533 | i | -0.2 | -0.1
SMILES | MT stabilize HCS | Dynein transport | Autophagy mod | b-catenin transl | Hsp70 activator
N#CC1=C2SCC(O)(c3ccccc3)N2C(=O)CC1c1cccs1 (stereo not drawn) | 31.8* | -0.763 | i | 175.5* | 0.3
Cc1cc(C)nc(SCc2ccc(C(=O)N/N=C/C3CCCCC3)cc2)n1 | 2.2 | 0.0759 | + | 2.7 | -0.4
O=[N+]([O-])/C(C(Cl)=C(Cl)Cl)=C(/Sc1ccccc1)N1CCCCC1 | nt | -1.26 | nt | 0.2 | nt
COCC(=O)Nc1c(C(=O)Nc2ccccc2OC)oc2ccccc12 | 1.7 | 0.37 | i | -1.1 | 0.4
Cc1nc2sc3c(c2c(=O)[nH]1)CCCCC3 | nt | 1.11 | nt | 1.2 | nt
COc1cccc(C2C=C(c3ccc(OC)cc3OC)Nc3nnnn32)c1 (stereo not drawn) | 30.1* | -0.274 | i | nt | -0.3
COc1ccc(NC(=S)NC(NC(=O)c2cccc(Cl)c2)C(Cl)(Cl)Cl)c([N+](=O)[O-])c1 (stereo not drawn) | 5.7 | -0.193 | + | 1.6 | -0.2
Cn1cc(NC(=O)Nc2ccc(C(F)(F)F)cc2)c(C(F)(F)F)n1 | nt | 0.611 | nt | -0.5 | nt
Cc1nc2cc3nc(C(F)(F)F)[nH]c3cc2[nH]1 | 1.7 | -0.925 | i | 0.0 | 0.0
Cc1ccc(S(=O)(=O)N2CCN(CC(=O)N/N=C\c3ccc(Cl)c([N+](=O)[O-])c3)CC2)cc1 | 4.0 | -0.366 | i | 0.4 | -0.3
CCN(CC)S(=O)(=O)c1ccc(C(=O)OCC(=O)NCCN2C(=O)CSC2=O)cc1 | 2.5 | -0.514 | i | -5.8 | -0.5
Clc1ccc(C2=Nn3c(nnc3-c3n[nH]c4c3CCC4)SC2)cc1 | 31.6* | -0.306 | + | 3.9 | 0.3
COc1cc(S(=O)(=O)Nc2cc(C)cc(C)c2)ccc1F | 12.4* | -0.523 | i | nt | -0.1
CCOC(=O)c1[nH]c2c(c1C)C(=O)CC(c1ccco1)C2 (stereo not drawn) | 7.0 | -0.221 | i | 117.9* | 0.7
Cc1ccc(C(=O)NC2c3ccccc3-c3ccccc32)cc1 | 23.6* | -0.237 | i | 106.4* | 0.0
Cc1ccc2nc3sc(-c4nnc(-c5ccccc5[N+](=O)[O-])o4)c(N)c3cc2c1 | 2.1 | 0.924 | + | 0.5 | 0.5
Nc1ccc2c(c1)C(=O)C(=O)c1ccccc1-2 | 1.7 | -4.62 | i | nt | 0.0
CCCCN(Cc1cc2cccc(C)c2[nH]c1=O)S(C)(=O)=O | nt | -0.108 | nt | 0.1 | nt
CC(CCc1ccccc1)NC(=O)CSc1ccccc1 (stereo not drawn) | 3.7 | 1.36 | + | -1.0 | -0.2
COc1ccc(NC(=S)NN(C)C(=S)Nc2ccc(OC)cc2)cc1 | 7.4 | -0.771 | i | nt | -0.1
Cc1ccc(C(=O)C2=C(O)C(=O)N(CCN3CCOCC3)C2c2ccccn2)o1 (stereo not drawn) | 2.3 | -0.58 | i | -3.6 | -0.2
O=C(COc1ccc(Nc2ccccc2)cc1)OCC(=O)N1CCCCC1 | nt | 0.642 | nt | -1.9 | nt
COc1ccc(-c2nn(-c3ccccc3)cc2C(=O)O)cc1 | 1.6 | -0.982 | i | 0.1 | -0.1
Cc1ccc(S(=O)(=O)C(C#N)=C2N(C)c3ccccc3N2C)cc1 | 2.0 | 1.3 | + | -2.2 | -0.2
C=CCOc1c(/C=N\NC(N)=O)cccc1OC | nt | 0.89 | nt | -0.4 | nt
N#Cc1sc2nc(-c3ccccc3)cc(C(F)(F)F)c2c1N | 3.8 | 0.957 | + | -3.4 | -0.1
